Experiments:
Assay type in all cases: cell-based
LNCaP_NED cells = assay: Cell proliferation
Procedure, shortened: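 LNCaP cells were cultured in charcoal-stripped serum (androgen- and steroid-depleted) media to induce neuroendocrine differentiation (LNCaP_NED). NED cells were then exposed to the test compound and/or the AR antagonist enzalutamide for 4 days, and cell proliferation was measured. DMSO served as the negative control.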

LNCaP cells = assay: Cell proliferation
VCaP_NED = assay: Western blotting of protein expression during NED; conditions: 10 μM, 48 hours
Procedure, shortened: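 Neuroendocrine-differentiated cells were treated for 48 h with DMSO, 10 μM GSK343 (an EZH2 inhibitor) or 10 μM test compound. Parental cells treated with DMSO served as the reference. Whole-cell lysates were extracted and analysed by western blotting. Data are from n=3 biological replicates, shown with SEM, and compared by two-tailed Student's t-test.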

| Compound | cell proliferation with AR antagonist (LNCaP_NED cells) | cell proliferation with AR antagonist (LNCaP cells) | CBX2 protein expression (VCaP_NED) | H3K27me3 levels (global) (VCaP_NED) | AR protein expression (VCaP_NED; compared to DMSO) | ENO2 and N-Myc protein expression (VCaP_NED; compared to DMSO) |
| --- | --- | --- | --- | --- | --- | --- |
| CNC(=O)c1ccc(N2C(=S)N(c3ccc(C#N)c(C(F)(F)F)c3)C(=O)C2(C)C)cc1F [enzalutamide] | no further decrease in proliferation | highly decreased proliferation | – | – | – | – |
| CCCc1cc(C)[nH]c(=O)c1CNC(=O)c1cc(-c2ccnc(N3CCN(C)CC3)c2)cc2c1cnn2C(C)C [GSK343] | – | – | decrease in CBX2 expression | reduces H3K27me3 levels | increase AR | decrease ENO2 and N-Myc expression |

Reference: article PMC8358665 (Chembiochem : a European journal of chemical biology, 2021)
